Series [1] in a line: folding enthalpy; higher = less favourable; fluorescence melt of hairpins on a sequencing array, two-state fit. As to conditions: sodium 0.088 M. The procedure, abridged: (§1)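 Library hairpins on a sequenced MiSeq flow cell carried annealed Cy3 and quencher oligos, and their Cy3 fluorescence was imaged in 50 mM Na-HEPES pH 8.0 with 25 mM NaCl, in 2.5 °C steps up to 60 °C. Signals were normalised to Cy3 before quenching and to control constructs. Melting temperature and folding enthalpy were obtained from bootstrapped two-state fits, combined by inverse-variance weighting across four replicates, and the fitted temperatures were then raised by 9.35 °C to match UV melts.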

Series [2] in a line: melting temperature; fluorescence melt of hairpins on a sequencing array, two-state fit, raised by 9.35 °C to match UV melts. Conditions: sodium 0.088 M. Summed up:
as §1

For the sequence GCGGCTGGAAACGGCTGC ((.((.(....).)).)), the folding enthalpy in series [1] was -38.5 kcal/mol. For the same sequence, in series [2], the Tm came to 53 °C.

On to GGGAAGCGAAAGCTCCCC (((.(((....))).))), for which, in series [1], the folding enthalpy is -21.7 kcal/mol. Besides, the Tm in series [2] worked out at 61.5 °C.

GTACGGCCGAAAGGCTAC (((..(((....)))))): the folding enthalpy in series [1] is -7.78 kcal/mol. Also, the Tm in series [2] was 28.7 °C.

In the case of GATCTTGGCTAAGATC ((((((....)))))), the folding enthalpy in series [1] was -45.1 kcal/mol. Further, the Tm in series [2] worked out at 48.2 °C.

Consider GATCTGACAGCAGATC ((((((....)))))), for which the folding enthalpy in series [1] is -28.6 kcal/mol. For the same sequence, the Tm in series [2] amounted to 44.7 °C.

GGCATACGAAAGTAAGCC (((.(((....))).))): the folding enthalpy in series [1] was -37.1 kcal/mol. For the same sequence, in series [2], the Tm is 54 °C.

Regarding GCTAGCGAAAGCTGAAGC ((((((....)))..))), the folding enthalpy in series [1] is -15 kcal/mol. In addition, the Tm in series [2] was determined as 43.1 °C.

Consider GATCCTGCAAGGATC ((((((...)))))), for which, in series [1], the folding enthalpy was -39.6 kcal/mol. For the same sequence, in series [2], the Tm turned out to be 68.5 °C.

Turning to GCGCAGCGAAAGCTACGC (((.(((....))).))), in series [1], the folding enthalpy was -35 kcal/mol. In series [2], the Tm turned out to be 53.5 °C.

Consider GCTCATGGAAACATGAAC (.(((((....))))).), for which, in series [1], the folding enthalpy is -18.3 kcal/mol. Besides, in series [2], the Tm is 35.7 °C.

As for GGCTGCGAAAGCAAGGCC ((((((....)))..))), in series [1], the folding enthalpy was -18.5 kcal/mol. Also, in series [2], the Tm stood at 55.8 °C.

Consider GCACAAGGAAACCTGTGC (((((.(....).))))), for which the folding enthalpy in series [1] was -34 kcal/mol. Further, the Tm in series [2] was found to be 50.5 °C.

In the case of CGCGACGGAAACGTGGCG (((.(((....))).))), the folding enthalpy in series [1] was -49 kcal/mol. The Tm in series [2] came out at 56.9 °C.

On to GATGTCGAAAGACATC ((((((....)))))), for which the folding enthalpy in series [1] is -36.3 kcal/mol. Moreover, the Tm in series [2] came out at 66.3 °C.

As to GCTCACACGAAAGTGAGC (((..(((....)))))), the folding enthalpy in series [1] is -32 kcal/mol. Moreover, the Tm in series [2] came to 60.5 °C.

Consider GTACATGGAAACGTGTAC (((((.(....).))))), for which the folding enthalpy in series [1] was -32.1 kcal/mol. Moreover, the Tm in series [2] stood at 45.8 °C.

With GGGAGCCGAAAGGCACCC (((.(((....))).))), in series [1], the folding enthalpy was -29.5 kcal/mol. In addition, the Tm in series [2] stood at 67.1 °C.

As to GTAATTGGAAACAATTGC (.(((((....))))).), in series [1], the folding enthalpy is -26.5 kcal/mol. Besides, the Tm in series [2] was found to be 39.2 °C.

Consider GGAAGAGCGAAAGCTTCC (((..(((....)))))), for which the folding enthalpy in series [1] was -16.1 kcal/mol. The Tm in series [2] is 43.8 °C.

With GATCCAGCTTTGGATC ((((((....)))))), in series [1], the folding enthalpy is -32.1 kcal/mol. Besides, the Tm in series [2] came to 51.5 °C.

As for GCTACCCCGAAAGGGAGC (((..(((....)))))), the folding enthalpy in series [1] is -22.8 kcal/mol. For the same sequence, the Tm in series [2] worked out at 46.9 °C.

GGGTACGAAAGTAGACCC ((((((....)))..))): the folding enthalpy in series [1] is -19.2 kcal/mol. Also, in series [2], the Tm turned out to be 46.2 °C.

With GGTGTAGGAAACCACACC (((((.(....).))))), in series [1], the folding enthalpy is -32.9 kcal/mol. In addition, in series [2], the Tm was 47.4 °C.

Turning to GGTAGAGGAAACTCCACC (((.(((....))).))), in series [1], the folding enthalpy is -28.2 kcal/mol. Besides, in series [2], the Tm is 31.6 °C.

For the sequence GATCTTAGCGAAGATC ((((((....)))))), in series [1], the folding enthalpy is -31.2 kcal/mol. In series [2], the Tm came to 43.4 °C.

Consider GTTCTTGGAAACAAGAAC (((((((....))))))), for which the folding enthalpy in series [1] was -41.7 kcal/mol. Further, the Tm in series [2] was 55.5 °C.

Take GCGACCGAAAGGTGACGC ((((((....)))..))): in series [1], the folding enthalpy is -26.7 kcal/mol. In series [2], the Tm turned out to be 52 °C.

GATCATGGTAATGATC ((((((....)))))): the folding enthalpy in series [1] was -41.1 kcal/mol. For the same sequence, in series [2], the Tm came out at 56.2 °C.

In the case of AAGACGAAAGTCTT (((((....))))), the folding enthalpy in series [1] is -20.1 kcal/mol. The Tm in series [2] was 52.7 °C.

In the case of GATCGTTATGACGATC ((((((....)))))), in series [1], the folding enthalpy was -38.6 kcal/mol. Moreover, in series [2], the Tm was 55.9 °C.

As to GATCCCGAAAGGGAGATC ((((((....)))..))), the folding enthalpy in series [1] is -20.6 kcal/mol. Also, the Tm in series [2] turned out to be 50.5 °C.

Turning to GTAGCCCGAAAGGGTTAC (((.(((....))).))), the folding enthalpy in series [1] is -25.4 kcal/mol. Besides, the Tm in series [2] stood at 60.2 °C.

As for GCAATGCGAAAGCAAGGC ((..(((....)))..)), in series [1], the folding enthalpy was -18.7 kcal/mol. Moreover, in series [2], the Tm is 43.7 °C.

Consider GCCCGGCGAAAGCAGTGC ((.(.((....)).).)), for which the folding enthalpy in series [1] was -18.2 kcal/mol. In series [2], the Tm is 40.5 °C.

With GCGTTTCAACGC ((((....)))), the folding enthalpy in series [1] was -27.6 kcal/mol. Besides, the Tm in series [2] was 60.2 °C.

For the sequence GCGTACTCGAAAGAGCGC (((..(((....)))))), in series [1], the folding enthalpy is -28.6 kcal/mol. For the same sequence, in series [2], the Tm was found to be 47.8 °C.

On to GCTCGCGAAAGCGGCAGC ((((((....)))..))), for which the folding enthalpy in series [1] is -12.2 kcal/mol. The Tm in series [2] stood at 48.9 °C.
